Screening results: PubChem, Johns Hopkins Ion Channel Center
Compounds with a hit are over-represented: about 3.5% of the library has one in this group of screens.
RGS4 block = RGS4 inhibitors, primary screen, cell-based, HEK293 M3R inducible RGS4, calcium flux | Regulator of G-protein signaling 4 (Homo sapiens), P49798 | Fluo-4 calcium flux; stronger effect = higher value; triggered by carbachol at its EC20 | B-score at 10 µM | actives 0.45% (n = 310,000);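 active means B-score, a plate-corrected calcium signal, over three deviations above library mean, with baseline fluorescence within five deviations of library mean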;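 further: RGS4 expression induced by doxycycline in cells with stable M3 receptor; B-score is computed from the integrated fluorescence ratio over baseline after carbachol; higher B-score means a larger calcium signal and so more RGS4 inhibition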
Target sequence (P49798 whole entry, looked up): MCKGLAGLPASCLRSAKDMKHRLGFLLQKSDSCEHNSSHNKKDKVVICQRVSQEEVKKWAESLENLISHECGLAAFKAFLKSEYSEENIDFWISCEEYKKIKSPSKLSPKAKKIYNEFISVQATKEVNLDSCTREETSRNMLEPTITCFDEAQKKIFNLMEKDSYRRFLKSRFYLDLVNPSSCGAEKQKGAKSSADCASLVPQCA
RGS4 pot = RGS4 potentiators or activators, primary screen, cell-based, HEK293 M3R inducible RGS4, calcium flux | carbachol calcium flux Fluo4; stronger effect = lower value | B-score at 10 µM | actives 0.92% (n = 310,000);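 active means B-score of the integrated calcium signal more than 4 SD below the library mean, with starting fluorescence not abnormally high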;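 further: negative B-score means reduced calcium response which marks RGS4 activation or potentiation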
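Test system: HEK293 cells with stable M3R and inducible RGS4; also added: carbachol at ECmax as muscarinic agonist stimulus; schedule: dye loading 30 min 37 °C, buffer rest 30 min RT; technique: kinetic calcium fluorescence imaging with Fluo4-AM dye, 2 µM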
MrgX1 PAM = positive allosteric modulators of MrgX1, primary screen, HEK293 cells, Fluo-4 calcium flux. Mas-related G-protein coupled receptor member X1 (Homo sapiens), Q96LB2. FDSS; stronger effect = higher value. B-score at 10 µM. actives 0.63% (n = 310,000). AID 588675, 2011;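 active means plate-corrected calcium response at least 3 library SD above typical, normal starting fluorescence, not activating the receptor alone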;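 further: compound read alongside a low EC10 to EC30 dose of BAM8-22 agonist; peak minus trough fluorescence over baseline measured at the second addition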
Target sequence (Q96LB2 whole entry, looked up): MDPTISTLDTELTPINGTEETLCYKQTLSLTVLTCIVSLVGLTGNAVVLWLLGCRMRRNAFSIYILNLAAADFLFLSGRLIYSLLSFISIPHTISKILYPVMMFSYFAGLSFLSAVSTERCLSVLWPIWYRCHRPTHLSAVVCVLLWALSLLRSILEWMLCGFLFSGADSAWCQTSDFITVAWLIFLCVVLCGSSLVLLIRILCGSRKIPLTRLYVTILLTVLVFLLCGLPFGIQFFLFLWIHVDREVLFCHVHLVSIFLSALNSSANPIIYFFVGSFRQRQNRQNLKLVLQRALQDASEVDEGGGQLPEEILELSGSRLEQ
MrgX1 ag = agonists of human MrgX1 receptor, primary screen, HEK293 cells, Fluo-4 calcium flux; B-score at 10 µM; Mas-related G-protein coupled receptor member X1 (Homo sapiens), Q96LB2; actives 0.44% (n = 310,000); AID 588627, 2011; Fluo-4 calcium fluorescence, agonist mode; stronger effect = higher value;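 active means calcium response B-score plate-corrected fluorescence ratio at least 3 library SD, with starting fluorescence B-score inside 5 SD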
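Material: MrgX1-expressing HEK293 cells; input: 15,000 cells per well; doses: test compound given as first of three sequential additions; schedule: overnight plating before 1 h dye loading; technique: Fluo-4 NW calcium-flux fluorescence, kinetic read; evaluation: baseline-normalised fluorescence change ratio, B-scored; control set: plate-wise positive and negative controls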
MrgX1 antag = antagonists of human MrgX1 receptor, primary screen, HEK293 cells, Fluo-4 calcium flux; AID 588676, 2011; actives 1.3% (n = 310,000); B-score at 10 µM; Mas-related G-protein coupled receptor member X1 (Homo sapiens), Q96LB2; BAM8-22 antagonism; stronger effect = lower value;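 active means calcium-response B-score plate-corrected more than 3 library SD below zero, starting fluorescence within 5 deviations, no agonist response on first addition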;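 further: peak minus trough fluorescence over baseline after final BAM8-22 challenge near maximal dose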
MrgX1 PAM conf = MrgX1 positive allosteric modulators, duplicate retest, confirmation, HEK293 cells, Fluo-4 calcium flux | Fluo-4 calcium fluorescence, FDSS | actives 13% (n = 1,200) | activation (ratio percentage), % at 10 µM | shares compounds with MrgX1 PAM;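 active means ratio at least 3 SD above the weak peptide control, stable starting fluorescence, no direct agonism earlier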;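 further: compound followed by low BAM8-22 agonist challenge near EC20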
HEK293 Ca flux = nonspecific calcium signal in parental HEK293, confirmation, counter-screen for MrgX1 antagonist project, parental HEK293 cells, Fluo-4 calcium flux; Fluo-4 calcium fluorescence, FDSS; fluorescence ratio F(max-min)/F0 at 10 µM; actives 2% (n = 4,000); AID 624111, 2012; shares compounds with MrgX1 antag;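 active means duplicate-averaged calcium fluorescence ratio at least three times the standard deviation of buffer wells, a nonspecific response in parental cells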
HEK293 Ca counter = calcium response in parental HEK293 cells, primary screen, counter-screen for MrgX1 allosteric activator project, cell-based, Fluo-4 calcium flux, duplicate | shares compounds with MrgX1 antag | Fluo-4 fluorescence ratio; stronger effect = higher value | fluorescence ratio F(max-min)/F0 at 10 µM | actives 0.4% (n = 4,000) | AID 624114, 2012;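 active means calcium fluorescence ratio, averaged over duplicates, at least 3 SD of the buffer-well ratio, meaning a nonspecific response in receptor-free cells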;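 further: untransfected parental HEK293 lacking MrgX1 used as counterscreen for MrgX1 allosteric activators; fluorescence change taken during the second addition on a kinetic imager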
HEK293 Ca cntr2 = calcium response in parental HEK293 cells, primary screen, counter-screen for MrgX1 agonist project, cell-based, Fluo-4 calcium flux, duplicate, agonist mode. fluorescence ratio F(max-min)/F0 at 10 µM. AID 624115, 2012. actives 8.7% (n = 4,000). Fluo-4 calcium fluorescence (FDSS); stronger effect = higher value. shares compounds with MrgX1 antag;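 active means calcium fluorescence ratio at least three times the spread of buffer wells, meaning a non-specific response in parental cells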
Starred values were filed as active, the others as inactive; i = inactive; x = not tested or not shown.

SMILES | RGS4 block | RGS4 pot | MrgX1 PAM | MrgX1 ag | MrgX1 antag | MrgX1 PAM conf | HEK293 Ca flux | HEK293 Ca counter | HEK293 Ca cntr2
CC1(C)c2ccccc2-c2nc3ccccc3cc2C1O (stereo not drawn) | i | i | 9.6* | i | i | i | i | i | i
CC(=O)Nc1cccc(NC(=S)Nc2cccc(Cl)c2C)c1 | i | i | i | i | i | x | x | x | x
COc1cccc(C(=O)NCCn2ccc3ccccc32)c1 | i | i | 8.8* | i | i | i | i | i | i
COc1ccc(NC(C)(C)c2nnnn2-c2c(C)cccc2C)cc1 | i | i | 6.6* | i | i | i | i | i | i
O=C(NS(=O)(=O)c1ccccc1)c1ccccc1 | i | i | i | i | i | x | x | x | x
CSCCC(NS(=O)(=O)c1ccc(Cl)cc1)C(=O)O (stereo not drawn) | i | i | 11* | i | i | i | i | i | i
COc1ccc(CCNC(=O)C2CCCN(S(=O)(=O)c3ccccc3)C2)cc1 (stereo not drawn) | i | i | i | i | i | x | x | x | x
Cn1c(=O)c(C(=O)NCCCc2ccccc2)c(O)c2ccccc21 | i | i | i | i | i | x | x | x | x
Cc1ccc2nc(NCCCO)nc(-c3ccccc3)c2c1 | i | i | 11* | i | i | i | i | i | i
CCOC(=O)c1c(NC(=O)C2CCCCC2C(=O)O)sc2c1CCCCC2 (stereo not drawn) | i | i | 16* | i | i | i | i | i | i
CCOc1ccc2nc(C)cc(Nc3cccc([N+](=O)[O-])c3)c2c1 | i | i | i | i | i | x | x | x | x
Cc1ccc2c(c1)C(=O)C(=O)N2CC(=O)Nc1ccccc1NC(=O)c1ccccn1 | i | i | 15* | i | i | i | i | i | i
O=C(N/C=N/O)C(c1ccccc1)c1ncc(C(F)(F)F)cc1Cl (stereo not drawn) | i | i | i | i | i | x | x | x | x
COC(=O)c1cc(C#N)c(SCc2ccccc2)nc1C | i | i | 6.9* | i | i | i | i | i | i
COc1ccccc1N(CC(=O)NCCSCc1ccco1)S(=O)(=O)c1ccccc1 | i | i | i | i | i | x | x | x | x
CCOc1ccc(CN2CCC(C(=O)Nc3cccc(-c4ccn[nH]4)c3)CC2)cc1Cl | i | i | i | i | i | x | x | x | x
COc1ccc(N2CCOCC2)c(NC(=O)COc2cccc(C)c2C)c1 | i | i | 12* | i | i | i | i | i | i
CC1CCCN(c2nc3c(c(=O)n(C)c(=O)n3C)n2Cc2ccccc2)C1 (stereo not drawn) | i | i | 7.1* | i | i | i | i | i | i
Cc1nnc(SCC(=O)c2cc(C)n(-c3ccc4c(c3)OCO4)c2C)s1 | i | i | 16* | i | i | i | i | i | i
Cc1ccc(Oc2ncnc3sccc23)cc1 | i | i | 17* | i | i | 2.5%* | i | i | i
N#Cc1c(N)c(C(=O)c2ccccc2)n2ccccc12 | i | i | i | i | i | x | x | x | x
N#CC1=C(N)OC2=C(CCc3ccccc32)C1c1ccccc1 (stereo not drawn) | i | i | 9.7* | i | i | i | i | i | i
O=C(COc1ccc(Cl)cc1)Nc1cc2c3c(c1)CC(=O)N3CCC2 | i | i | i | i | i | x | x | x | x
CC(C)(C)c1cc(N)n2nc(C(C)(C)C)cc2n1 | i | i | 7.7* | i | i | i | i | i | i
CCOC(=O)C1=C(CC)Nc2ccccc2N=C1NC(=O)CCNC(C)=O | i | i | i | i | i | x | x | x | x
SMILES | RGS4 block | RGS4 pot | MrgX1 PAM | MrgX1 ag | MrgX1 antag | MrgX1 PAM conf | HEK293 Ca flux | HEK293 Ca counter | HEK293 Ca cntr2
O=C(Cc1ccc(Cl)cc1)Nc1ccc(C(=O)N2CCOCC2)cc1 | i | i | i | i | i | x | x | x | x
O=C(c1cc(-c2cccc(Cl)c2)on1)N1CCCCCC1 | i | i | 12* | i | i | i | i | i | i
CC(=O)N(CCc1ccccc1)Cc1cc2ccc(C)c(C)c2[nH]c1=O | i | i | 8.6* | i | i | 2.4%* | i | i | i
COc1ccccc1NC(=S)N(Cc1ccccc1)Cc1ccccn1 | i | i | 6.6* | i | i | i | i | i | i
COc1ccc(OC)c(CN2CCN(C(=O)c3ccc(NS(=O)(=O)c4cccc([N+](=O)[O-])c4)cc3)CC2)c1 | i | i | 20* | i | i | 38%* | i | i | i
Cc1ncc(CN2CCC(CO)(CCc3ccccc3)CC2)s1 | i | i | i | i | i | x | x | x | x
CCN1CCN(c2nc(C)c3c(n2)CC(C)CC3=O)CC1 (stereo not drawn) | i | i | 8* | i | i | i | i | i | i
CC(C)CCn1c(N2CCCC2)nc2c1c(=O)n(C)c(=O)n2C | i | i | i | i | i | x | x | x | x
Cc1nc(NC(=O)c2ccccc2)sc1-c1csc(Nc2cccc(F)c2)n1 | i | i | i | i | i | x | x | x | x
CC(C)CCNC(=O)CN1N=C(c2ccc(Cl)cc2)CCC1=O | i | i | i | i | i | x | x | x | x
Cc1sc2ncnc(NCC3(N4CCOCC4)CCCCC3)c2c1C | i | i | i | i | i | x | x | x | x
c1ccc2nc(-c3ccc(-n4ccnc4)cc3)ccc2c1 | i | i | 8.9* | i | i | i | i | i | i
N#Cc1c(/N=C/C=C/c2ccccc2)sc2c1CCCC2 | i | i | 8* | i | i | i | i | i | i
